Results reported in ChEMBL document CHEMBL4414601 (J Med Chem, 2019).
Converted amounts (≈) assume the structure as drawn. The source made the active and inactive calls. The calls are words filed in the database; no cut-off is given here.

Legend:
[1] = Clearance in rat liver microsomes at 0.5 uM measured up to 45 mins in presence of NADPH by HPLC-MS/MS analysis; assay type: ADME, Microsome
[2] = Clearance in mouse liver microsomes at 0.5 uM measured up to 45 mins in presence of NADPH by HPLC-MS/MS analysis; assay type: ADME, Microsome
Plasmodium falciparum [3] = assay: Antiplasmodial activity against Plasmodium falciparum 3D7A erythrocytic stage assessed as reduction in [3H]hypoxanthine incorporation preincubated for 24 hrs followed by [3H]hypoxanthine addition and measured after 24 hrs by microbeta scintillation counting method; assay type: functional, organism-based
Outline: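 Nine threefold serial dilutions from 5 μM top concentration. Incubated 24 h at 37 °C under 5% CO2/5% O2/90% N2, then 0.2 μCi [3H]-hypoxanthine per well for another 24 h. Cells harvested on glass fibre filters and counted. Data normalized to compound-free parasitized RBCs; IC50 fitted.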

L929 = assay: Cytotoxicity against mouse L929 cells assessed as reduction in viability by dual luciferase reporter gene assay; assay type: ADME, cell-based
[4] = Lipophilicity, LogD of compound by reverse phase HPLC analysis
[5] = Clearance in human liver microsomes at 0.5 uM measured up to 45 mins in presence of NADPH by HPLC-MS/MS analysis; assay type: ADME, Microsome
[6] = Aqueous solubility of compound; conditions: buffer
[7] = Permeability of compound by PAMPA
Plasmodium falciparum [8] = assay: Antiplasmodial activity against Plasmodium falciparum 3D7A erythrocytic stage assessed as reduction in [3H]hypoxanthine incorporation preincubated for 24 to 120 hrs followed by subculture in absence of compound and measured after 21 to 28 days by microbeta scintillation counting method; assay type: functional, organism-based
Outline: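 P. falciparum 3D7A cultures were drug-exposed for 120 h, with samples taken every 24 h (24, 48, 72, 96 and 120 h). Viable parasites were quantified by limiting dilution, counting wells with growth after 21 and 28 days by [3H]-hypoxanthine incorporation.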

Plasmodium falciparum [9] = assay: Antiplasmodial activity against Plasmodium falciparum 3D7A asexual erythrocytic stage assessed as reduction in [3H]hypoxanthine incorporation preincubated for 48 hrs followed by [3H]hypoxanthine addition and measured after 24 hrs by microbeta scintillation counting method; assay type: functional, organism-based
Plasmodium falciparum [10] = assay: Antiplasmodial activity against Plasmodium falciparum 3D7A harboring with PKG T618Q mutant asexual erythrocytic stage assessed as reduction in [3H]hypoxanthine incorporation preincubated for 72 hrs followed by [3H]hypoxanthine addition and measured after 24 hrs by microbeta scintillation counting method; assay type: functional, organism-based
Plasmodium falciparum [11] = assay: Antiplasmodial activity against Plasmodium falciparum 3D7A harboring with PKG T618Q mutant asexual erythrocytic stage assessed as reduction in [3H]hypoxanthine incorporation preincubated for 48 hrs followed by [3H]hypoxanthine addition and measured after 24 hrs by microbeta scintillation counting method; assay type: functional, organism-based
[12] = target: Voltage-gated inwardly rectifying potassium channel KCNH2 (Homo sapiens, UniProt Q12809); assay: Inhibition of human ERG expressed in CHO cells by Q-patch clamp assay
Chain of Voltage-gated inwardly rectifying potassium channel KCNH2 (Q12809 whole entry): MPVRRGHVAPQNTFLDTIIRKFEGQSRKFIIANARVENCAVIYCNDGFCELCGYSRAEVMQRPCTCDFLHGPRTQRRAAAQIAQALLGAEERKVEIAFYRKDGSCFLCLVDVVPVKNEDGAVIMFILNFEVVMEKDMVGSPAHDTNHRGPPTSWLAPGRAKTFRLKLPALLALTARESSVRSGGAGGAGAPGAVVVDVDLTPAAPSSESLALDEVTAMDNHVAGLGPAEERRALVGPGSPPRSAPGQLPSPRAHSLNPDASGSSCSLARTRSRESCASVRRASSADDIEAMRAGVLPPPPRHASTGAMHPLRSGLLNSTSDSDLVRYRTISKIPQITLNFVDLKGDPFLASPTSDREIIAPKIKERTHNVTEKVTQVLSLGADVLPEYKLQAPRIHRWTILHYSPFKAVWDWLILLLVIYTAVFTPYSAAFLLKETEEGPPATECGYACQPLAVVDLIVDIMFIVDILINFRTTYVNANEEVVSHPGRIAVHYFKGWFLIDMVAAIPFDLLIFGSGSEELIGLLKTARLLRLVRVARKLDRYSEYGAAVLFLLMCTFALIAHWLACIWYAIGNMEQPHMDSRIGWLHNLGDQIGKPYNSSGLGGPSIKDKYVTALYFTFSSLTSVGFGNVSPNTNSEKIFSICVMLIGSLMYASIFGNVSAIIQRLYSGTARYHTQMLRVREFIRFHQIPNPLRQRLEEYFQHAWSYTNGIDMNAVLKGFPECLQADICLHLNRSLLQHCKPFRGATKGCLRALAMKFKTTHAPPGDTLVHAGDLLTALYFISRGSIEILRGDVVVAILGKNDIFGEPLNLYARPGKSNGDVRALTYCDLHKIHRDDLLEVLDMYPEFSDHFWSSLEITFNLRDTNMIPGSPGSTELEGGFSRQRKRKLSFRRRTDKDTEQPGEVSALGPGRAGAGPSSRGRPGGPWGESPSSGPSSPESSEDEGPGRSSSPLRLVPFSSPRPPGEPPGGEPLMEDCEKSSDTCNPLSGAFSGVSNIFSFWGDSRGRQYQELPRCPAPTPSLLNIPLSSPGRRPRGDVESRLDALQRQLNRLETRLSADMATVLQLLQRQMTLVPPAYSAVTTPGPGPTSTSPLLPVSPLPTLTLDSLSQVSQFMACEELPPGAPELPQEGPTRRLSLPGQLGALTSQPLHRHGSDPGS

Plasmodium falciparum [13] = assay: Antiplasmodial activity against […] of Plasmodium falciparum NF54 assessed as reduction in male gametocytes activation preincubated for 48 hrs followed by gametocytes activation and measured after 24 hrs by fluorescence based automated inverted microscopic analysis; assay type: functional, organism-based
Outline: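 Gametocyte activation was triggered by reduced temperature and ookinete medium containing xanthurenic acid. Male exflagellation centres were detected from a 10-frame video, scoring pixel changes caused by flagellar movement shifting surrounding cells.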

Plasmodium falciparum [14] = assay: Antiplasmodial activity against […] of Plasmodium falciparum NF54 assessed as reduction in female gametocytes activation preincubated for 48 hrs followed by gametocytes activation and measured after 24 hrs by fluorescence based automated inverted microscopic analysis; assay type: functional, organism-based
Outline: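 NF54 gametocytes were activated by lowered temperature plus ookinete medium with xanthurenic acid and anti-Pfs25-Cy3 antibody (1/2000 final dilution). Cultures were then kept at 26 °C for 24 h in the dark. Activated females were counted by Cy3 anti-Pfs25 fluorescence, with events gated on size, roundness and fluorescence intensity.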

[15] = target: cGMP-dependent protein kinase (Plasmodium falciparum, UniProt W7JX98); assay: Inhibition of Plasmodium falciparum full length N-terminal His-tagged PKG expressed in Escherichia coli RosettaTM 2(DE3) pLysS cells using FAM-GRTGRRNSI-NH2 as substrate preincubated for 30 mins followed by ATP addition and measured after 30 mins by microfluidic mobility shift assay
Chain of cGMP-dependent protein kinase (W7JX98 whole entry): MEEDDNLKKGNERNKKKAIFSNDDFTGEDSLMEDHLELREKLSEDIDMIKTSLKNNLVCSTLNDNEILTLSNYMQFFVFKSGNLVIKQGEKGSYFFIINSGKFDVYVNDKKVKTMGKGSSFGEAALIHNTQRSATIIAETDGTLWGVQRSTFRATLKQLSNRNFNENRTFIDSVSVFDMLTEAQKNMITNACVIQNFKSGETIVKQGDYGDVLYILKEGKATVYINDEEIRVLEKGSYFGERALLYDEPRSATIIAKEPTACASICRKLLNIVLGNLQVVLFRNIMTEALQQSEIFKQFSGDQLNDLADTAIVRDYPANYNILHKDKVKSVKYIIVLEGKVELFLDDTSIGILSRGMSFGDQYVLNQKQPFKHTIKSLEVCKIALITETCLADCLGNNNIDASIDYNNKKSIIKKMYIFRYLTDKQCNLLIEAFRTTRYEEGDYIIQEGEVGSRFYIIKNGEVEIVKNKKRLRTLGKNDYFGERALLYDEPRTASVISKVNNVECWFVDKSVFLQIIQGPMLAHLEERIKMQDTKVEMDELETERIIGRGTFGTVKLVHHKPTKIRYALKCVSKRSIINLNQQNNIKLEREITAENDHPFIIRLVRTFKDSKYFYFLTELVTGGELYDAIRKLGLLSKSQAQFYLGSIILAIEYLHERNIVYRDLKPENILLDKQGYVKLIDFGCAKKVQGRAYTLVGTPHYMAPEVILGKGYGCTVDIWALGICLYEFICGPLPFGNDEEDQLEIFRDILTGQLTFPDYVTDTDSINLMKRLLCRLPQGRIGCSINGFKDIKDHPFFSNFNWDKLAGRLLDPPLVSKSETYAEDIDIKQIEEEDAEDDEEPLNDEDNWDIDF

Plasmodium falciparum [16] = assay: Antiplasmodial activity against Plasmodium falciparum 3D7A asexual erythrocytic stage assessed as reduction in [3H]hypoxanthine incorporation preincubated for 72 hrs followed by [3H]hypoxanthine addition and measured after 24 hrs by microbeta scintillation counting method; assay type: functional, organism-based

| Compound | CLH [1] [mL/min/g] | CLH [2] [mL/min/g] | EC50 (Plasmodium falciparum [3]) [µM] | EC50 (L929) [µM] | chromatographic logD [4] | CLH [5] [mL/min/g] | solubility [6] [µM] | Papp [7] [×10⁻⁶ cm/s] | Activity (Plasmodium falciparum [8]) | EC50 (Plasmodium falciparum [9]) [µM] | EC50 (Plasmodium falciparum [10]) [µM] | EC50 (Plasmodium falciparum [11]) [µM] | IC50 [12] [µM] | EC50 (Plasmodium falciparum [13]) [µM] | EC50 (Plasmodium falciparum [14]) [µM] | IC50 [15] [µM] | EC50 (Plasmodium falciparum [16]) [µM] |
| --- | --- | --- | --- | --- | --- | --- | --- | --- | --- | --- | --- | --- | --- | --- | --- | --- | --- |
| Fc1ccc(-c2nc(C3CCNCC3)sc2-c2ccnc(Nc3cccnn3)n2)cc1 | 0.95 | 4.42 | 0.98 | 3.2 | 2.14 | 0.47 | 123 (≈ 53.3 µg/mL) | 19 | – | – | – | – | – | – | – | – | – |
| CN1CCC(c2nc(-c3ccc(F)c(NS(C)(=O)=O)c3)c(-c3ccnc(NCC4CC4)n3)s2)CC1 | 6.22 | 1.32 | 1.02 | 17 | 3.2 | 0.49 | 311 (≈ 161 µg/mL) | 34 | inactive | 1.02 | 3.9 | > 5 | 1.34 | – | – | – | – |
| CN1CCC(C(=O)Nc2nc(-c3ccc(F)cc3)c(-c3ccnc(Nc4ccc(N5CCNCC5)cc4)n3)s2)CC1 | 0.46 | 0.48 | 1.46 | 7.8 | 2.2 | 0.4 | 11 (≈ 6.3 µg/mL) | 1 | – | – | – | – | – | 0.63 | 1.31 | – | – |
| CN1CCN(c2ccc(Nc3nccc(-c4sc(C5CCNCC5)nc4-c4ccc(F)cc4)n3)cc2)CC1 | 1.27 | 0.96 | 0.7 | 3.8 | 2.79 | 0.53 | 41 (≈ 21.7 µg/mL) | 11 | – | – | – | – | 13.2 | 0.26 | 0.3 | 0.0006 | – |
| Fc1ccc(-c2nc(C3CCNCC3)sc2-c2ccnc(Nc3nncs3)n2)cc1 | 0.46 | 0.67 | 1.02 | 2.8 | 1.82 | 0.55 | 66 (≈ 29 µg/mL) | < 1 | – | – | – | – | 2.5 | 0.14 | 0.38 | – | – |
| CCc1nc(N)nc(N)c1-c1ccc(Cl)cc1 [PYRIMETHAMINE] | – | – | 0.1 | – | – | – | – | – | – | – | – | – | – | > 10 | > 10 | – | – |
| Cc1cc(Nc2nccc(-c3sc(C4CCNCC4)nc3-c3ccc(F)cc3)n2)on1 | – | – | 2.65 | 2.3 | 2.61 | – | 66 (≈ 28.8 µg/mL) | 12 | – | – | – | – | – | – | – | 0.003 | – |
| OC(CNc1nccc(-c2sc(C3CCNCC3)nc2-c2ccc(F)cc2)n1)c1ccncc1 (stereo unspecified) | 0.77 | 2.08 | – | 15.1 | 1.79 | 5.8 | 225 (≈ 107 µg/mL) | 1 | – | – | – | – | 28.2 | 3.67 | 10.6 | – | – |
| C[C@H]1[C@H](OC(=O)CCC(=O)O)O[C@@H]2O[C@@]3(C)CC[C@H]4[C@H](C)CC[C@@H]1[C@@]24OO3 [ARTESUNATE] | – | – | 0.03 | – | – | – | – | – | – | – | – | – | – | > 10 | > 10 | – | – |
| Cc1cc(Nc2nccc(-c3sc(C4CCNCC4)nc3CN3CCCCC3)n2)ccn1 | – | – | 0.19 | 20 | – | – | – | 1 | Active | – | – | – | – | – | – | – | – |
| Cc1cc(Nc2nccc(-c3sc(C4CCNCC4)nc3C3CC3)n2)ccn1 | 1.18 | 0.87 | 0.27 | 8.9 | 1.99 | 0.4 | 342 (≈ 134 µg/mL) | 18 | Active | – | – | – | – | – | – | – | – |
| Fc1ccc(-c2nc(C3CCNCC3)sc2-c2ccnc(Nc3cnccn3)n2)cc1 | 0.49 | 0.72 | 0.6 | 3.2 | 2.32 | 0.4 | 68 (≈ 29.5 µg/mL) | 16 | – | 1.36 | 0.88 | 0.82 | – | – | – | 0.005 | 0.69 |
| Fc1ccc(-c2nc(N3CCCC3)sc2-c2ccnc(Nc3ccc(N4CCNCC4)cc3)n2)cc1 | 0.81 | 1.56 | 0.77 | 3.8 | 4.43 | 0.59 | 54 (≈ 27.1 µg/mL) | 27 | – | – | – | – | – | – | – | 0.002 | – |
| Nc1nc(-c2ccc(F)cc2)c(-c2ccnc(Nc3ccc(N4CCNCC4)cc3)n2)s1 | 1.98 | 1.47 | 1.75 | 1.8 | 2.42 | 0.52 | 24.5 (≈ 11 µg/mL) | – | – | – | – | – | 35.5 | 0.15 | 0.19 | – | – |
| Fc1ccc(-c2nc(N3CCOCC3)sc2-c2ccnc(Nc3ccc(N4CCNCC4)cc3)n2)cc1 | 0.59 | 0.48 | 1.62 | 3.3 | 3.99 | 0.4 | 38 (≈ 19.7 µg/mL) | 28 | – | – | – | – | – | 1.12 | 1.07 | – | – |
